According to ChEMBL document CHEMBL1145518, “Potent immune-modulating and anticancer effects of NKT cell stimulatory glycolipids” (2007):
The source made the active and inactive calls. The rule behind the calls is not given here.

Experiments:
[1] = Induction of GM-CSF secretion in human CD161+ CD3+ NKT cells at 10 ug/ml after 18 hrs relative to basal level; type: functional
Summary of the method: (§1)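 Human Vα24i NKT cell lines were expanded for 10 days on irradiated (3,000 rad) autologous immature DCs with 10 units/ml IL-2. The cells (1 × 10^5) were cocultured with 5 × 10^4 irradiated immature CD14+ DCs plus glycolipid at 10 μg/ml. Supernatants were collected at 18 h and read on a 22-plex Luminex bead panel. Triplicates, mean ± SD.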

[2] = test system: Mus musculus; assay: Induction of MIPbeta secretion in BALB/c mouse serum at 2 ug, iv after 2 hrs relative to control; type: functional
Summary of the method: (§2)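 BALB/c mice received an i.v. injection of 100 μl of glycolipid diluted to 20 μg/ml in saline from DMSO stock, with 1% DMSO as vehicle. Serum cytokines/chemokines were measured at 2 and 18 h after injection.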

[3] = test system: Mus musculus; assay: Induction of IL13 secretion in BALB/c mouse serum at 2 ug, iv after 2 hrs relative to control; type: functional; summary of the method: as §2
[4] = Induction of TNFalpha secretion in human CD161+ CD3+ NKT cells at 10 ug/ml after 18 hrs relative to basal level; type: functional; summary of the method: as §1
[5] = Induction of IL2 secretion in human CD161+ CD3+ NKT cells at 10 ug/ml after 18 hrs relative to basal level; type: functional; summary of the method: as §1
[6] = test system: Mus musculus; assay: Induction of TNFalpha secretion in BALB/c mouse serum at 2 ug, iv after 18 hrs relative to control; type: functional; summary of the method: as §2
[7] = Induction of IL3 secretion in human CD161+ CD3+ NKT cells at 10 ug/ml after 18 hrs relative to basal level; type: functional; summary of the method: as §1
[8] = Induction of RANTES secretion in human CD161+ CD3+ NKT cells at 10 ug/ml after 18 hrs relative to basal level; type: functional; summary of the method: as §1
[9] = test system: Mus musculus; assay: Induction of GM-CSF secretion in BALB/c mouse serum at 2 ug, iv after 2 hrs relative to control; type: functional; summary of the method: as §2
[10] = Induction of IL10 secretion in human CD161+ CD3+ NKT cells at 10 ug/ml after 18 hrs relative to basal level; type: functional; summary of the method: as §1
[11] = Induction of IL12p40 secretion in human CD161+ CD3+ NKT cells at 10 ug/ml after 18 hrs relative to basal level; type: functional; summary of the method: as §1
[12] = Induction of IL13 secretion in human CD161+ CD3+ NKT cells at 10 ug/ml after 18 hrs relative to basal level; type: functional; summary of the method: as §1
[13] = test system: 4T1; assay: Antitumor activity in mouse 4T1 cells xenografted BALB/c mouse assessed as suppression of tumor growth at 2 ug, iv; type: functional, cell-based
Summary of the method: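 BALB/c mice (n = 6) were inoculated s.c. with 4T1 breast cancer cells. From day 3 they were treated i.v. with glycolipid or vehicle twice weekly for 4 weeks. Tumor volume was recorded every 3 days for 1 month, and survival was monitored up to 54 days.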

[14] = Induction of IFN-gamma secretion in human CD161+ CD3+ NKT cells at 10 ug/ml after 18 hrs relative to basal level; type: functional; summary of the method: as §1
[15] = Induction of IL4 secretion in human CD161+ CD3+ NKT cells at 10 ug/ml after 18 hrs relative to basal level; type: functional; summary of the method: as §1
[16] = test system: Mus musculus; assay: Induction of IL10 secretion in BALB/c mouse serum at 2 ug, iv after 18 hrs relative to control; type: functional; summary of the method: as §2
[17] = Induction of IL12p70 secretion in human CD161+ CD3+ NKT cells at 10 ug/ml after 18 hrs relative to basal level; type: functional; summary of the method: as §1
[18] = test system: Mus musculus; assay: Induction of IL4 secretion in BALB/c mouse serum at 2 ug, iv after 2 hrs relative to control; type: functional; summary of the method: as §2
[19] = test system: Mus musculus; assay: Induction of MCP1 secretion in BALB/c mouse serum at 2 ug, iv after 2 hrs relative to control; type: functional; summary of the method: as §2
[20] = Induction of MIPalpha secretion in human CD161+ CD3+ NKT cells at 10 ug/ml after 18 hrs relative to basal level; type: functional; summary of the method: as §1
[21] = test system: Mus musculus; assay: Induction of IL2 secretion in BALB/c mouse serum at 2 ug, iv after 2 hrs relative to control; type: functional; summary of the method: as §2
[22] = Induction of MCP1 secretion in human CD161+ CD3+ NKT cells at 10 ug/ml after 18 hrs relative to basal level; type: functional; summary of the method: as §1
[23] = test system: Mus musculus; assay: Induction of RANTES secretion in BALB/c mouse serum at 2 ug, iv after 2 hrs relative to control; type: functional; summary of the method: as §2
[24] = test system: Mus musculus; assay: Induction of IL12p70 secretion in BALB/c mouse serum at 2 ug, iv after 18 hrs relative to control; type: functional; summary of the method: as §2
[25] = test system: TC1; assay: Antitumor activity in TC1 cells xenografted C57BL/6 mouse assessed as suppression of tumor growth at 2 ug, iv; type: functional, cell-based
Summary of the method: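 C57BL/6 mice (n = 5/group) were inoculated i.v. with TC-1 lung cancer cells. They were then treated i.v. with 2 μg glycolipid per mouse, or 100 μl of 1% DMSO, twice weekly for 4 weeks. Kaplan–Meier survival and body weight were followed, with tumor-free mice as an additional control.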

[26] = test system: Mus musculus; assay: Induction of IL12p40 secretion in BALB/c mouse serum at 2 ug, iv after 18 hrs relative to control; type: functional; summary of the method: as §2
[27] = Induction of IL15 secretion in human CD161+ CD3+ NKT cells at 10 ug/ml after 18 hrs relative to basal level; type: functional; summary of the method: as §1
[28] = Induction of IL6 secretion in human CD161+ CD3+ NKT cells at 10 ug/ml after 18 hrs relative to basal level; type: functional; summary of the method: as §1
[29] = test system: Mus musculus; assay: Increase in CD8/CD4 T cell ratio in BALB/c mouse at 2 ug, iv after 72 hrs by flow cytometry; type: functional, organism-based
[30] = test system: Mus musculus; assay: Induction of IL1-beta secretion in BALB/c mouse serum at 2 ug, iv after 18 hrs relative to control; type: functional; summary of the method: as §2
[31] = test system: Mus musculus; assay: Induction of IFN-gamma secretion in BALB/c mouse serum at 2 ug, iv after 18 hrs relative to control; type: functional; summary of the method: as §2
[32] = test system: Mus musculus; assay: Induction of KC secretion in BALB/c mouse serum at 2 ug, iv after 2 hrs relative to control; type: functional; summary of the method: as §2
[33] = test system: Mus musculus; assay: Induction of IL6 secretion in BALB/c mouse serum at 2 ug, iv after 2 hrs relative to control; type: functional; summary of the method: as §2
[34] = test system: Mus musculus; assay: Induction of IL3 secretion in BALB/c mouse serum at 2 ug, iv after 2 hrs relative to control; type: functional; summary of the method: as §2
[35] = Induction of IL8 secretion in human CD161+ CD3+ NKT cells at 10 ug/ml after 18 hrs relative to basal level; type: functional; summary of the method: as §1
[36] = test system: HeLa; assay: Activation of TCR in human HeLa cells overexpressing CD1d assessed as increase in CREB phosphorylation; type: cell-based
Summary of the method: (§3)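 Human HeLa, HeLa-CD1d or autologous immature DCs were loaded with glycolipid at 10 μg/ml, or DMSO, for 2 h. Then 3 × 10^5 naïve CD161+/CD3+ NKT cells were added; these were bead-isolated and kept in 100 units/ml IL-2. After 5–10 min the cells were washed and lysed at 4°C. Phospho-CD3ε, ERK1/2 (Thr-185/Tyr-187) and CREB (Ser-133) were read by Luminex bead assay as median fluorescence normalized to total protein, expressed as fold over 1% DMSO.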

[37] = test system: dendritic; assay: Activation of TCR in human immature dendritic cells assessed as increase in CREB phosphorylation; type: cell-based; summary of the method: as §3
[38] = test system: dendritic; assay: Activation of TCR in human immature dendritic cells assessed as increase in CD3epsilon phosphorylation; type: cell-based; summary of the method: as §3
[39] = test system: dendritic; assay: Activation of TCR in human immature dendritic cells assessed as increase in ERK1/2 phosphorylation; type: cell-based; summary of the method: as §3
[40] = test system: HeLa; assay: Activation of TCR in human HeLa cells overexpressing CD1d assessed as increase in ERK1/2 phosphorylation; type: cell-based; summary of the method: as §3
[41] = test system: HeLa; assay: Activation of TCR in human HeLa cells overexpressing CD1d assessed as increase in CD3epsilon phosphorylation; type: cell-based; summary of the method: as §3

| Structure (SMILES) | Activity [1] | Activity [4] | Activity [5] | Activity [7] | Activity [8] | Activity [10] | Activity [11] | Activity [12] | Activity [14] | Activity [15] | Activity [17] | Activity [20] | Activity [22] | Activity [27] | Activity [28] | Activity [35] | other results |
| --- | --- | --- | --- | --- | --- | --- | --- | --- | --- | --- | --- | --- | --- | --- | --- | --- | --- |
| CCCCCCCCCCCCCCCCCCCCCCCCCC(=O)N[C@@H](CO[C@H]1O[C@H](C(=O)O)[C@H](O)[C@H](O)[C@H]1O)[C@H](O)[C@H](O)CCCCCCCCCCCCCC | 2 | 1.7 | 2.3 | 1.3 | 1.6 | 0.7 | 1.8 | 1.1 | 3.4 | 1.5 | 2.7 | 3.3 | 1.2 | 1.7 | 1 | 1.4 | Activity [2]: 1.8; Activity [3]: 1.7; Activity [6]: 8.7; Activity [9]: 37.6; Activity [13]: Active; Activity [16]: 1.5; Activity [18]: 21.2; Activity [19]: 8; Activity [21]: 21.5; Activity [23]: 2.8; Activity [24]: 1.4; Activity [25]: Active; Activity [26]: 4.4; Activity [29]: Active; Activity [30]: 4.8; Activity [31]: 27.5; Activity [32]: 16.1; Activity [33]: 4.9; Activity [34]: 10.4 |
| CCCCCCCCCCCCCCCCCCCCCCCCCC(=O)N[C@@H](CO[C@H]1O[C@H](CO)[C@H](O)[C@H](O)[C@H]1O)[C@H](O)[C@H](O)CCCCC | 4.7 | 2.2 | 1.5 | 1.4 | 1.8 | 1.5 | 1.4 | 1.8 | 1.9 | 2.7 | 1 | 2.7 | 1.3 | 2.1 | 1.8 | 1.6 | Activity [36]: 20; Activity [37]: 49; Activity [38]: 12; Activity [39]: 18.6; Activity [40]: 3.3; Activity [41]: 5.9 |
